Assay results from ChEMBL document CHEMBL1153528, “Modeling of the aryl hydrocarbon receptor (AhR) ligand binding domain and its utility in virtual ligand screening to predict new AhR ligands” (J Med Chem, 2009).

Legend:
Format in all cases: cell-based
[1] = target: T1, Aryl hydrocarbon receptor (AhR) ligand-binding domain (Mus musculus, UniProt P30561); assay: Induction of mouse AhR LBD transcriptional activity in mouse hepa1 cells transfected with AhR response element co expressed with XRE after 6 hrs by luciferase reporter gene assay relative to control; conditions: read-out: FC
T1 sequence (P30561 whole entry): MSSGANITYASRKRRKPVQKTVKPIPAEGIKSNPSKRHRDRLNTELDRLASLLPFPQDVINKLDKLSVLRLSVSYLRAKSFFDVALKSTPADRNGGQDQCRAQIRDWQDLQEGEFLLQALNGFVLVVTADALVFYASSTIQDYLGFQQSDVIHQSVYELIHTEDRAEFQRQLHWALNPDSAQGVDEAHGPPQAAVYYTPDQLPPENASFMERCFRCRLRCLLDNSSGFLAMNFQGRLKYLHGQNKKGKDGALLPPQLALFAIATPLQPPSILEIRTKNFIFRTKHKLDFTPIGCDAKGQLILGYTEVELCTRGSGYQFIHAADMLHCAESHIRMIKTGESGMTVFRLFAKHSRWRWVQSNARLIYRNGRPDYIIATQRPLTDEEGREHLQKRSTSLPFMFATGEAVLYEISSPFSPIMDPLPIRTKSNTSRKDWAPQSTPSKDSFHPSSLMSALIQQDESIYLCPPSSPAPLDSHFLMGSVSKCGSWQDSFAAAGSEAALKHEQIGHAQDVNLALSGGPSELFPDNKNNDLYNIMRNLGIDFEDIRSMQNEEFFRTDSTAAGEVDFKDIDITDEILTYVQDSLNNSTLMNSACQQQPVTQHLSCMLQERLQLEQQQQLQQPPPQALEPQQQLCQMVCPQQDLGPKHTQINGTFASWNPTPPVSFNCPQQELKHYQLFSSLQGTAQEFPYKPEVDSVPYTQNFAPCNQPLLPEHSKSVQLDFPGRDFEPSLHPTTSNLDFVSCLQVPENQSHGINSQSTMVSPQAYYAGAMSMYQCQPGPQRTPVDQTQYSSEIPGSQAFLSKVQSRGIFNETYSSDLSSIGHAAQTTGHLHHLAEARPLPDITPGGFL
Outline: (§1)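 Mouse Hepa1 cells carrying an AhRE/XRE-luciferase reporter, grown in DMEM/10% FBS with penicillin/streptomycin under 5% CO2. Test agents from DMSO stocks, final 20 µM, were applied for 6 h and reporter activity then measured. Fold activation was graded: ≥8 very strong, >4 strong, […].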

[2] = target: T2, Aryl hydrocarbon receptor (Mus musculus, UniProt P30561); assay: Induction of nuclear translocation of AhR from cytosol in mouse Hepa1 cells at 20 uM after 60 mins using DAPI staining by microscopic analysis; conditions: hepa1, 1 h
T2 sequence (P30561 whole entry): T1 sequence (P30561 whole entry)
Outline: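 Hepa1 cells given test agents for 60 min, then fixed. They were immunostained for AhR with FITC-labelled secondary antibody and counterstained with DAPI for nuclei. AhR nuclear localization was imaged by fluorescence microscopy.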

[3] = target: T2, Aryl hydrocarbon receptor; assay: Effect on AhR-mediated CYP1A1 activation in mouse Hepa1c1c12 cells at 20 uM after 18 hrs by Western blot analysis; conditions: in the assay text read “semi-quantitative RT-PCR analysis” for “Western blot analysis”
Outline: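 Pair of Hepa1c1c7-derived lines: C12 (much reduced AhR) and C12 re-expressing WT AhR. Cells in DMEM/10% FBS with antibiotics under 5% CO2 were given 20 µM for 18 h, vehicle 0.1% DMSO, TCDD 1 nM as reference. Target genes (CYP1A1, NADPH-QO) assessed by semi-quantitative RT-PCR with GAPDH control. AhR shown by blot of 30 µg whole-cell lysate.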

[4] = target: T2, Aryl hydrocarbon receptor; assay: Induction of mouse AhR LBD transcriptional activity in mouse hepa1 cells transfected with AhR response element co expressed with XRE at 20 uM after 6 hrs by luciferase reporter gene assay in presence of 6-hydroxy-7-methoxyflavone; outline: as §1

Row | Compound | fold induction at 6 h [1] | Activity [2] | Activity [3] | Activity [4]
1 | Cc1ccc2oc(-c3ccccc3)c(O)c(=O)c2c1 | 2.5 |  |  | 
2 | O=C1CC(c2ccccc2)Oc2cc(O)cc(O)c21 (single isomer, unassigned) [PINOCEMBRIN] | 8 | Active | Active | 
3 | COc1cc(O)c2c(=O)cc(-c3ccccc3)oc2c1 [TECHTOCHRYSIN] | 11.3 | Active | Active | Not Active
4 | Clc1cc2c(cc1Cl)Oc1cc(Cl)c(Cl)cc1O2 [2,3,7,8-TETRACHLORODIBENZO-P-DIOXIN] | 21 |  |  | 
5 | O=c1cc(-c2ccccc2O)oc2c(O)c(O)ccc12 | 2.8 |  |  | 
6 | COc1ccc2c(=O)c(-c3ccccc3)coc2c1 | 2.7 |  |  | 
7 | Cc1ccc2oc(-c3ccccc3)cc(=O)c2c1 [6-METHYLFLAVONE] | 4.8 |  |  | 
